NPY Y1 blocker: NPY-Y1 (human) receptor antagonism; 200,000 compounds, 1% hits; inhibition, % at 3.6 µM; HEK293-CNG Y1 cells, membrane potential fluorescence; NPY at EC95, then isoproterenol;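 active = inhibition above the campaign mean inhibition of all tested compounds plus 3 SD, cut at about 20% in these data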;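 note: 0% = DMSO wells given NPY plus isoproterenol and 100% = isoproterenol alone without NPY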
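Test system: HEK293 cells co-expressing NPY Y1 receptor and cyclic-nucleotide gated channel; Also added: NPY (25 nM), isoproterenol (1 µM), Ro 20-1724 (25 µM); Compound dosing: one concentration, 3.6 µM, in 0.4% DMSO; Timing: dye 3 h, compound 60 min room temperature, stimulation 45 min; Technique: Membrane-potential fluorescent dye readout.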
NPY-Y2 PAM-ag: human NPY-Y2 potentiation or agonism, primary screen | cells expressing NPY-Y2, potentiator/agonist read-out | activation, % at 3.6 µM | 220,000 compounds, 0.45% hits; in the data active = activation above about 27%;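 note: cells stimulated with NPY near EC25 plus isoproterenol at EC100; 0% = vehicle plus submaximal agonist and 100% = vehicle plus saturating agonist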
Target sequence (P49146 whole entry, looked up): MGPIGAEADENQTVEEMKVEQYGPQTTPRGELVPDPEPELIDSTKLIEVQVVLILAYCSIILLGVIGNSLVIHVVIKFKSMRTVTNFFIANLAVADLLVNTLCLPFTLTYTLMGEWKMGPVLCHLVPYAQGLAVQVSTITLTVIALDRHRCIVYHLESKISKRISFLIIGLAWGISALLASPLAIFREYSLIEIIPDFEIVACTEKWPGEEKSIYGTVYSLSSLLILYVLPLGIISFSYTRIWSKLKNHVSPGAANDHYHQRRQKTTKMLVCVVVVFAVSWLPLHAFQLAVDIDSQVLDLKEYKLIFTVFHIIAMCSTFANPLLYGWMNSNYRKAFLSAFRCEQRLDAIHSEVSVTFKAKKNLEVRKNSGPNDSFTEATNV
NPY Y2 blocker: antagonists of human neuropeptide Y receptor Y2; P49146; NPY-Y2 expressing cells, antagonist mode; inhibition, % at 2.7 µM; 140,000 compounds, 0.99% hits;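 note: 0% = vehicle with agonist challenge and 100% = reference antagonist with challenge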
NPY-Y1 PAM-ag: human NPY-Y1 potentiation or agonism, primary screen. NPY-Y1 expressing cells, potentiator/agonist activation. activation, % at 3.6 µM. 220,000 compounds, 0.37% hits. AID 1304; in the data active = activation above about 33%, passing the limit was not always enough;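 note: cells stimulated with NPY at EC10 then isoproterenol at EC100; 0% = low agonist plus stimulus and 100% = saturating agonist plus stimulus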
NPY-Y1 ant conf: human NPY-Y1 antagonism, confirmation; inhibition, % at 3.6 µM; shares compounds with NPY Y1 blocker; HEK293-CNG NPY-Y1, membrane potential fluorescence, cAMP; NPY challenge against isoproterenol-raised cAMP; 1,200 compounds, 21% hits; in the data active = inhibition above about 20%;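 note: 0% = vehicle with agonist plus stimulus and 100% = stimulus alone without agonist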
NPY-Y2 antag ct: counter-screen for NPY-Y1 antagonists: human NPY-Y2 antagonism. shares compounds with NPY Y1 blocker. HEK293 NPY-Y2 CNG membrane potential fluorescence; cells given NPY, then isoproterenol. inhibition, % at 3.6 µM. 1,200 compounds, 28% hits. AID 1255;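 note: 0% = DMSO with agonist challenge and 100% = reference antagonist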
An asterisk follows results filed as active; / = no result given. Compounds with a hit are over-represented: about 1.8% of the library has one in this group of screens. Cut-off read from the data, not from the text of the source, unless noted: active = inhibition above about 17%; inactive = the rest.

SMILES	NPY Y1 blocker	NPY-Y2 PAM-ag	NPY Y2 blocker	NPY-Y1 PAM-ag	NPY-Y1 ant conf	NPY-Y2 antag ct
O=C(CN1CCN(C2CCCCC2)CC1)Nc1ccccc1-c1ccccc1	21*	-15	17	-36	6	12
COc1ccc(C(c2c(C)n(C)n(-c3ccccc3)c2=O)c2c(C)n(C)n(-c3ccccc3)c2=O)cc1O	56*	-7	/	14	-1	0
CCn1c2ccccc2c2cc(NC(=O)c3cc(OC)c(OC)c(OC)c3)ccc21	35*	-19	1	-23	2	16
O=C(COc1ccccc1)N(CCc1ccccc1)c1nc(-c2ccc(F)cc2)cs1	37*	-32	8	-45	13	19*
COc1ccc(/C(C)=C2\SC(=S)N(CCC(=O)O)C2=O)cc1	23*	-42	13	-34	10	6
O=C(Nc1ccc(Cl)cn1)c1cc2c(s1)-c1ccccc1OC2	/	-18	/	-14	/	/
COc1ccc(NC(=O)CSc2nc(-c3ccncc3)nn2CC(=O)N2CCCC2)cc1	-2	-10	1	2	/	/
CCCCN(C)C(=O)Cc1c(OC)ccc2cc(Br)ccc12	21*	6	14	-16	16	8
O=C(CCn1c(=S)oc2ccccc21)NC1CCCCCCC1	/	0	/	-4	/	/
CCCCCCCn1c(=N)n(CC(O)c2ccco2)c2ccccc21 (stereo not given)	33*	-34	/	-12	24*	23*
CC(Sc1ncnc2ccccc12)C(=O)Nc1ccc2c(c1)OCCO2 (stereo not given)	2	2	6	1	/	/
Oc1ccc(-c2[nH]ncc2-c2cnn(-c3ccccc3)c2)c(O)c1	25*	11	/	13	12	-1
CC(C)c1nnc(NC(=O)CCC(=O)Nc2ccccc2)s1	/	-15	/	9	/	/
N#C/C(=N\Nc1cccc2ccccc12)c1nnc2n1CCCCC2	20*	0	-1	1	-1	3
CCN(CC(=O)Nc1cc(Cl)ccc1OC)CC(=O)NC1CCS(=O)(=O)C1 (stereo not given)	/	1	/	13	/	/
O=C(NC(N1CCOCC1)C(Cl)(Cl)Cl)c1ccc(F)cc1 (stereo not given)	53*	-2	/	-1	0	0
COc1ccc(CC2(CO)CCN(Cc3cccc(OC)c3OC)CC2)cc1	7	-12	/	-10	/	/
O=C(Nc1ccc(CN2CCOCC2)cc1)c1ccc(-c2ccc(Br)cc2)o1	31*	-39	13	-60	12	21*
COc1ccc(CN2CCN(CCc3ccccc3)C(CCO)C2)c(O)c1 (stereo not given)	5	-21	/	-13	/	/
Cc1ccc(OCC(=O)NC(=S)Nc2ccc(Br)cn2)cc1	/	1	/	2	/	/
CC1CCc2c(sc3nc(CSc4ncn[nH]4)[nH]c(=O)c23)C1 (stereo not given)	-1	-7	1	-1	/	/
CC(=O)c1cn(S(=O)(=O)c2ccccc2)c2ccccc12	0	-9	4	3	/	/
COc1ccc(Nc2ccc(C(=O)O)cc2[N+](=O)[O-])cc1	22*	3	6	-21	4	9
Cc1ccc(S(=O)(=O)N/N=C/c2cccn2-c2ccc(Cl)cc2)cc1	0	-12	5	-49	/	/
CCOc1ccc(S(=O)(=O)N2c3ccccc3CC2C)cc1 (stereo not given)	38*	-10	15	-27	8	17*
SMILES	NPY Y1 blocker	NPY-Y2 PAM-ag	NPY Y2 blocker	NPY-Y1 PAM-ag	NPY-Y1 ant conf	NPY-Y2 antag ct
Cc1cc(C#N)c(C)c(SCc2[nH]nc3c2C(c2ccccc2)C(C#N)=C(N)O3)n1 (stereo not given)	21*	-16	8	-27	59*	39*
CCOC(=O)C1(Cc2ccccc2)CCN(Cc2cccn2-c2cccnc2)CC1	30*	-8	/	-9	15	8
CCc1nc(N[C@@H](CC(C)C)C(=O)O)c2oc3ccccc3c2n1	26*	-20	14	-20	14	23*
O=C(NCc1cccs1)C1CC(c2ccc(Cl)c(Cl)c2)=NO1 (stereo not given)	24*	-35	/	-18	18	29*
Cc1nnc(N/N=C/c2ccco2)n1N	-2	2	/	6	/	/
CCN(C(=O)COC(=O)c1[nH]c(=O)[nH]c(=O)c1N)c1ccccc1	-3	7	/	1	/	/
COc1ccccc1-c1ccc(SCc2ccc(F)cc2)nn1	10	-11	/	-8	/	/
c1csc(-c2nc3c4ccccc4c4ccccc4c3[nH]2)c1	-2	11	-3	18	/	/
CCN(CC)CCN(Cc1cc2cc(C)cc(C)c2[nH]c1=O)C(=S)NCc1ccco1	21*	-20	11	-81	14	14
COc1ccc2c(c1)c(C(O)CN1CCN(Cc3ccc4c(c3)OCO4)CC1)c(C)n2C (stereo not given)	6	15	9	-11	/	/
O=C(c1csc2c1CCCCC2)N1CCN(c2ncccn2)CC1	1	3	2	-6	/	/
CCSc1nc2ccccc2c(=O)n1-c1c(C)n(C)n(-c2ccccc2)c1=O	-1	-21	/	-23	/	/
N#CC(/C(=N/S(=O)(=O)c1cccs1)c1ccccc1)c1nc2ccccc2[nH]1 (stereo not given)	23*	-23	2	-16	21*	26*
OC(COc1ccc(CNCCc2ccc(C(F)(F)F)cc2)cc1)CN1CCCCC1 (stereo not given)	25*	-17	/	-17	16	18*
C/C=C(/C)C(=O)OC1c2c(ccc3ccc(=O)oc23)OC(C)(C)C1OC(=O)/C(C)=C\C (stereo not given)	22*	-35	/	-13	12	31*
COc1ccc(C)cc1NC(=O)CNc1ccccc1CN(C)C1CCCCC1	12	-7	/	7	/	/
COc1ccc(CNC(=O)C(c2ccncc2)N(C(=O)Cc2cccs2)c2ccccc2)cc1 (stereo not given)	0	8	2	6	/	/
Cc1nc2cc(-c3sccc3-n3cccc3)nn2c(C)c1C	22*	-31	2	-60	17	20*
COC(=O)c1cc2c(ccn2-c2ccc(F)cc2)n1CC(C)C	48*	-11	10	-28	26*	22*
CCOc1cc(/C=C2\CCC/C(=C\c3cc(Cl)c(O)c(OCC)c3)C2=O)cc(Cl)c1O	44*	-44	16	-55	45*	44*
Cc1ccc(CSc2ncccc2C(=O)O)cc1	23*	-15	12	-21	11	6
Cc1nn(Cc2ccc(F)cc2)c(C)c1NC(=O)c1cnn2c1NC(c1cccs1)CC2C(F)(F)F (stereo not given)	-6	24	-4	30	/	/
Clc1ccccc1CSc1cc2c(nn1)-c1ccccc1CC2	23*	-10	12	-11	4	8
CCOC(=O)c1cc2ccccc2n1CCN(CC)CC	25*	-28	12	-25	5	16
